Data from ChEMBL document CHEMBL2046325, “Synthesis and SAR-study for novel arylpiperazine derivatives of 5-arylidenehydantoin with α₁-adrenoceptor antagonistic properties” (Bioorg Med Chem, 2012).

Experiments:
[1] = molecular target: T1, Adrenergic receptor alpha-1 (Rattus norvegicus, UniProt P15823+P23944+P43140); test: Displacement of [3H]prazosin from alpha1 adrenoceptor in rat cerebral cortex after 30 mins by beta scintillation counting; type: tissue-based
T1 sequence (P15823 whole entry): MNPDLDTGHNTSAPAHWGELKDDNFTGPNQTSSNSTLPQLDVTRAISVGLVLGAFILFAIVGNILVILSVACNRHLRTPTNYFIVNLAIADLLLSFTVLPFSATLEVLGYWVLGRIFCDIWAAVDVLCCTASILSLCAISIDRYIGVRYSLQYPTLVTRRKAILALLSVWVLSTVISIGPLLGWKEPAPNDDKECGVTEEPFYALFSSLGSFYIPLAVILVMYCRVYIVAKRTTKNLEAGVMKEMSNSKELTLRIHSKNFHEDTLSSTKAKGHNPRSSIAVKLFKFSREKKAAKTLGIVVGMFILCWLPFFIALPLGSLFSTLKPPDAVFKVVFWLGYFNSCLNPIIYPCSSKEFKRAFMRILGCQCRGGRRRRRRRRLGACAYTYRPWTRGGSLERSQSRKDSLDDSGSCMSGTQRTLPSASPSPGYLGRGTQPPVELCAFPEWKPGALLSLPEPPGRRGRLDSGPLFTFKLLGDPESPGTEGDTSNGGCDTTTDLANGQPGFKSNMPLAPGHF
T1 sequence (P23944 whole entry): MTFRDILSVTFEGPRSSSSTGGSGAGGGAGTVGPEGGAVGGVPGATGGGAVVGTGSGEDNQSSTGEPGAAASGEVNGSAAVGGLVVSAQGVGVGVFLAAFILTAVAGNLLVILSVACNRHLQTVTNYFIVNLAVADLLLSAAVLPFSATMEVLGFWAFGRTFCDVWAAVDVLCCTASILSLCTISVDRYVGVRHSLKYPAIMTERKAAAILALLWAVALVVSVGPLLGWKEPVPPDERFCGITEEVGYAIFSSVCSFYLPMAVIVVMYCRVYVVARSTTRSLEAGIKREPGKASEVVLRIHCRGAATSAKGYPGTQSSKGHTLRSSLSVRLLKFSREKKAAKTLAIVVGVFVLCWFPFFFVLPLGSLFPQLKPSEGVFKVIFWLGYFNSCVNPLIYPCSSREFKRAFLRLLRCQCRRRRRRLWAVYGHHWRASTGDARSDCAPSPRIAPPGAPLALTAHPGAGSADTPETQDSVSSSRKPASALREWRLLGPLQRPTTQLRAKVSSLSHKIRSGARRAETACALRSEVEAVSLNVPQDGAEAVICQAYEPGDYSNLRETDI
T1 sequence (P43140 whole entry): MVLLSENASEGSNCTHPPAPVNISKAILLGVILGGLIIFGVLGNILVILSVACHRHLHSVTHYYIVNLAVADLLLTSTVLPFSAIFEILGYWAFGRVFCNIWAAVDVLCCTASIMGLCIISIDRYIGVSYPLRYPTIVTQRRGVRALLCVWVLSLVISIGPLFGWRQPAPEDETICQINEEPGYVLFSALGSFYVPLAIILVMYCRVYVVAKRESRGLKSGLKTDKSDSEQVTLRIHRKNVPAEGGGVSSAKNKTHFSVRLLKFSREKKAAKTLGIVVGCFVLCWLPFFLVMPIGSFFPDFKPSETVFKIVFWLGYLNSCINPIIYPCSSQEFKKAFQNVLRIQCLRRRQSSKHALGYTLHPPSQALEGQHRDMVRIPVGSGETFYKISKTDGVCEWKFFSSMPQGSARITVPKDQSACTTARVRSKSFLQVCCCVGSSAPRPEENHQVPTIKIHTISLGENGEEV
Procedure, shortened: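 Rat cerebral cortex homogenized in 50 mM Tris-HCl, pH 7.6, centrifuged twice at 20000 × g and resuspended at 10 mg wet weight/ml. Tissue incubated with [3H]-prazosin (19.5 Ci/mmol) and test compound for 30 min at 25 °C. Samples filtered on GF/B and counted by scintillation; three-parameter logistic fit of percent binding.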

[2] = molecular target: Adrenergic receptor alpha-1 (Rattus norvegicus) (UniProt P15823+P23944+P43140); test: Antagonist activity at alpha1 adrenoceptor in Wistar rat denuded thoracic aorta rings assessed as inhibition of phenylephrine-induced contraction after 20 mins; type: functional, tissue-based
Procedure, shortened: (§1)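 Male Wistar rats (200-350 g) anaesthetised with thiopental sodium (75 mg/kg ip). Endothelium-denuded thoracic aortic rings, about 4 mm, held in Krebs-Henseleit at 37 °C, pH 7.4, gassed O2/CO2 19:1. Cumulative phenylephrine curves run over 3×10⁻⁹–3×10⁻⁶ M, before and after 20 min with one antagonist concentration per ring (3–4 levels), 60 min recovery between curves. Schild pA2 used if slope is unity, otherwise pKB; ≥5 experiments.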

[3] = molecular target: T1, Adrenergic receptor alpha-1; test: Competitive antagonist activity at alpha1 adrenoceptor in Wistar rat denuded thoracic aorta rings assessed as inhibition of phenylephrine-induced contractions after 20 mins; type: functional, tissue-based; procedure, shortened: as §1

SMILES	Ki [1] [nM]	inhibition [2]	pKb [2]	pA2 [3]
COc1ccccc1N1CCN(CC(O)CN2C(=O)N/C(=C\c3ccccc3)C2=O)CC1.Cl (racemic)	285.9	–	–	–
COc1cccc(/C=C2\NC(=O)N(CC(O)CN3CCN(c4ccccc4)CC3)C2=O)c1OC.Cl (racemic)	318.8	–	–	–
COc1ccc(/C=C2\NC(=O)N(CC(O)CN3CCN(c4ccccc4)CC3)C2=O)cc1OC.Cl (racemic)	197.6	–	–	–
COc1ccccc1N1CCN(CC(O)CN2C(=O)N/C(=C\c3ccc(N(C)C)cc3)C2=O)CC1.Cl (racemic)	834.9	–	–	–
Cl.O=C1N/C(=C\c2ccc(Cl)cc2)C(=O)N1CC(O)CN1CCN(c2ccccc2)CC1 (racemic)	3700	–	–	–
COc1ccccc1N1CCN(CC(O)CN2C(=O)N/C(=C\c3ccc(Cl)cc3)C2=O)CC1.Cl (racemic)	86.3	Dose-dependent effect	7.58	–

The next lines start with the values.

Ki [1] [nM]	inhibition [2]	pKb [2]	pA2 [3]	SMILES
72.1	Dose-dependent effect	7.53	–	CCOc1ccccc1N1CCN(CC(O)CN2C(=O)N/C(=C\c3cccc(OC)c3OC)C2=O)CC1.Cl (racemic)
59.1	Dose-dependent effect	9.01	–	CCOc1ccccc1N1CCN(CC(O)CN2C(=O)N/C(=C\c3ccc(Cl)cc3)C2=O)CC1.Cl (racemic)
231	–	–	–	CCOc1ccccc1N1CCN(CC(O)CN2C(=O)N/C(=C\c3ccc(OC)cc3OC)C2=O)CC1.Cl (racemic)
8700	–	–	–	CCOc1ccccc1N1CCN(CC(O)CN2C(=O)N/C(=C\c3ccc(N(C)C)cc3)C2=O)CC1.Cl (racemic)
91.4	Dose-dependent effect	7.66	–	CCOc1ccccc1N1CCN(CC(O)CN2C(=O)N/C(=C\c3ccccc3)C2=O)CC1.Cl (racemic)
52.2	Dose-dependent effect	8.95	–	COc1ccc(/C=C2\NC(=O)N(CC(O)CN3CCN(c4ccccc4OC)CC3)C2=O)c(OC)c1.Cl (racemic)
44.5	Dose-dependent effect	–	7.56	COc1ccc(/C=C2\NC(=O)N(CC(O)CN3CCN(c4ccccc4OC)CC3)C2=O)cc1OC.Cl (racemic)
70	Dose-dependent effect	–	7.55	COc1ccccc1N1CCN(CC(O)CN2C(=O)N/C(=C\c3cccc(OC)c3OC)C2=O)CC1.Cl (racemic)
